Measured values: ChEMBL document CHEMBL4014269, “Antibacterial and Hypoglycemic Diterpenoids from Salvia chamaedryoides” (J Nat Prod, 2017)
Calls of active or inactive are those of the source.

What was measured:
[1] = target: Alpha-amylase (Sus scrofa); assay: Inhibition of alpha-amylase (hog pancreas) using starch as substrate preincubated for 10 mins followed by substrate addition measured after 10 mins by dinitrosalicylic acid color reagent based assay
Enterococcus faecium [2] = assay: Antibacterial activity against vancomycin-resistant Enterococcus faecium isolate MB 2 after 24 hrs by microdilution assay; format: functional; details: isolate MB 2, 24 h
In short: (§1)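 Clinical isolates from various clinical specimens, identified by standard procedures and kept in a hospital microbiology laboratory collection. The MIC was read by broth microdilution, following a method described in earlier work.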

Staphylococcus aureus [3] = assay: Antibacterial activity against methicillin-resistant Staphylococcus aureus isolate MB 10 after 24 hrs by microdilution assay; format: functional; details: isolate MB 10, 24 h
In short: as §1

Enterococcus faecalis [4] = assay: Antibacterial activity against vancomycin-resistant Enterococcus faecalis isolate MB 51 after 24 hrs by microdilution assay; format: functional; details: isolate MB 51, 24 h
In short: as §1

Moraxella catarrhalis = assay: Antibacterial activity against Moraxella catarrhalis isolate MB 15 after 24 hrs by microdilution assay; format: functional
In short: as §1

Klebsiella pneumoniae = assay: Antibacterial activity against Klebsiella pneumoniae isolate MB 11 after 24 hrs by microdilution assay; format: functional
In short: as §1

Enterococcus faecium [5] = assay: Antibacterial activity against Enterococcus faecium isolate MB 55 after 24 hrs by microdilution assay; format: functional; details: isolate MB 55, 24 h
In short: as §1

Staphylococcus aureus [6] = assay: Antibacterial activity against methicillin-sensitive Staphylococcus aureus isolate MB 21 after 24 hrs by microdilution assay; format: functional; details: isolate MB 21, 24 h
In short: (§2)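 Clinical isolates from a hospital microbiology collection, identified by standard procedures; MICs by broth microdilution.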

Candida albicans = assay: Antifungal activity against Candida albicans isolate MB 31 after 48 hrs by microdilution assay; format: functional
In short: as §1

Enterococcus faecalis [7] = assay: Antibacterial activity against vancomycin-resistant Enterococcus faecalis isolate MB 1 after 24 hrs by microdilution assay; format: functional; details: isolate MB 1, 24 h
In short: as §1

[8] = system: Staphylococcus epidermidis; assay: Antibacterial activity against methicillin-resistant Staphylococcus epidermidis isolate MB 64 after 24 hrs by microdilution assay; format: functional; details: isolate MB 64, 24 h
In short: as §1

Enterococcus faecalis [9] = assay: Antibacterial activity against vancomycin-resistant Enterococcus faecalis isolate MB 49 after 24 hrs by microdilution assay; format: functional; details: isolate MB 49, 24 h
In short: as §1

Nakaseomyces glabratus = assay: Antifungal activity against Candida glabrata isolate MB 8 after 48 hrs by microdilution assay; format: functional
In short: as §1

Enterococcus faecium [10] = assay: Antibacterial activity against vancomycin-resistant Enterococcus faecium isolate MB 23 after 24 hrs by microdilution assay; format: functional; details: isolate MB 23, 24 h
In short: as §1

Escherichia coli = assay: Antibacterial activity against Escherichia coli isolate MB 123 after 24 hrs by microdilution assay; format: functional
In short: as §1

Enterococcus faecium [11] = assay: Antibacterial activity against vancomycin-resistant Enterococcus faecium isolate MB 50 after 24 hrs by microdilution assay; format: functional; details: isolate MB 50, 24 h
In short: as §1

Enterococcus faecalis [12] = assay: Antibacterial activity against Enterococcus faecalis isolate MB 3 after 24 hrs by microdilution assay; format: functional; details: isolate MB 3, 24 h
In short: as §2

Staphylococcus aureus [13] = assay: Antibacterial activity against methicillin-resistant Staphylococcus aureus isolate MB 9 after 24 hrs by microdilution assay; format: functional; details: isolate MB 9, 24 h
In short: as §1

Staphylococcus aureus [14] = assay: Antibacterial activity against methicillin-resistant Staphylococcus aureus isolate MB 18 after 24 hrs by microdilution assay; format: functional; details: isolate MB 18, 24 h
In short: as §1

[15] = system: Staphylococcus epidermidis; assay: Antibacterial activity against methicillin-resistant Staphylococcus epidermidis isolate MB 20 after 24 hrs by microdilution assay; format: functional; details: isolate MB 20, 24 h
In short: as §1

[16] = system: Staphylococcus epidermidis; assay: Antibacterial activity against methicillin-resistant Staphylococcus epidermidis isolate MB 26 after 24 hrs by microdilution assay; format: functional; details: isolate MB 26, 24 h
In short: as §1

[17] = system: Staphylococcus epidermidis; assay: Antibacterial activity against methicillin-sensitive Staphylococcus epidermidis isolate MB 65 after 24 hrs by microdilution assay; format: functional; details: isolate MB 65, 24 h
In short: as §2

Proteus mirabilis = assay: Antibacterial activity against Proteus mirabilis isolate MB 14 after 24 hrs by microdilution assay; format: functional
In short: as §1

[18] = target: alpha-glucosidase (Saccharomyces cerevisiae); assay: Inhibition of alpha-glucosidase (Saccharomyces cerevisiae) using 4-nitrophenyl alpha-D-glucopyranoside as substrate after 10 mins

C[C@]12C[C@H](c3ccoc3)OC(=O)[C@@H]1[C@H](O)C[C@@]13COC(=O)C1=CC=C[C@H]32
53.5 µg/mL: IC50 [1]

CC(=O)O[C@H](C[C@@]1(C)[C@H](C)[C@H](O[C@@H]2O[C@H](CO)[C@@H](O)C(=O)[C@H]2O)C[C@@]23COC(=O)C2=CCC[C@@H]31)c1ccoc1
> 128 µg/mL: MIC (Staphylococcus aureus [3]) | MIC (Enterococcus faecium [5]) | MIC (Staphylococcus aureus [6]) | MIC [8] | MIC (Enterococcus faecium [10]) | MIC (Staphylococcus aureus [13]) | MIC (Staphylococcus aureus [14]) | MIC [15] | MIC [16] | MIC [17]
inactive: Activity (Moraxella catarrhalis) | Activity (Klebsiella pneumoniae) | Activity (Candida albicans) | Activity (Nakaseomyces glabratus) | Activity (Escherichia coli) | Activity (Proteus mirabilis)
234 µM: MIC (Enterococcus faecium [2]) | MIC (Enterococcus faecalis [7]) | MIC (Enterococcus faecalis [9]) | MIC (Enterococcus faecium [11])
117 µM: MIC (Enterococcus faecalis [4]) | MIC (Enterococcus faecalis [12])

O=C1OCC=C1[C@H]1CCc2ccc3c(c2C1)[C@H](c1ccoc1)OC3=O
> 128 µg/mL: MIC (Staphylococcus aureus [3]) | MIC (Enterococcus faecalis [4]) | MIC (Staphylococcus aureus [6]) | MIC (Enterococcus faecalis [7]) | MIC [8] | MIC (Enterococcus faecalis [9]) | MIC (Enterococcus faecalis [12]) | MIC (Staphylococcus aureus [13]) | MIC (Staphylococcus aureus [14]) | MIC [15] | MIC [16] | MIC [17]
inactive: Activity (Moraxella catarrhalis) | Activity (Klebsiella pneumoniae) | Activity (Candida albicans) | Activity (Nakaseomyces glabratus) | Activity (Escherichia coli) | Activity (Proteus mirabilis)
381 µM: MIC (Enterococcus faecium [2]) | MIC (Enterococcus faecium [5]) | MIC (Enterococcus faecium [10]) | MIC (Enterococcus faecium [11])

C[C@@]12/C=C/C=C\C3=C(COC3=O)C[C@@H](O)[C@H]1C(=O)O[C@@H](c1ccoc1)C2
inactive: Activity (Moraxella catarrhalis) | Activity (Klebsiella pneumoniae) | Activity (Candida albicans) | Activity (Nakaseomyces glabratus) | Activity (Escherichia coli) | Activity (Proteus mirabilis)
89.9 µM: MIC (Enterococcus faecium [2]) | MIC (Enterococcus faecalis [4]) | MIC (Enterococcus faecium [5]) | MIC (Enterococcus faecalis [12])
180 µM: MIC (Enterococcus faecalis [7]) | MIC (Enterococcus faecalis [9]) | MIC (Enterococcus faecium [10]) | MIC (Enterococcus faecium [11])
> 128 µg/mL: MIC (Staphylococcus aureus [3]) | MIC (Staphylococcus aureus [6]) | MIC [8] | MIC (Staphylococcus aureus [13]) | MIC (Staphylococcus aureus [14]) | MIC [15] | MIC [16] | MIC [17]

C[C@]12C[C@H](c3ccoc3)OC(=O)[C@@]1(O)[C@H](O)C[C@@]13COC(=O)C1=CCC[C@@H]32
> 128 µg/mL: MIC (Staphylococcus aureus [3]) | MIC (Enterococcus faecalis [4]) | MIC (Staphylococcus aureus [6]) | MIC (Enterococcus faecalis [7]) | MIC [8] | MIC (Enterococcus faecalis [9]) | MIC (Enterococcus faecium [11]) | MIC (Enterococcus faecalis [12]) | MIC (Staphylococcus aureus [13]) | MIC (Staphylococcus aureus [14]) | MIC [15] | MIC [16] | MIC [17]
342 µM: MIC (Enterococcus faecium [2]) | MIC (Enterococcus faecium [5]) | MIC (Enterococcus faecium [10])
inactive: Activity (Moraxella catarrhalis) | Activity (Klebsiella pneumoniae) | Activity (Candida albicans) | Activity (Nakaseomyces glabratus) | Activity (Escherichia coli) | Activity (Proteus mirabilis)

C[C@]12C[C@H](c3ccoc3)OC(=O)[C@@H]1[C@H](O)C[C@]13COC(=O)C1=CC=C[C@@H]32
inactive: Activity (Moraxella catarrhalis) | Activity (Klebsiella pneumoniae) | Activity (Candida albicans) | Activity (Nakaseomyces glabratus) | Activity (Escherichia coli) | Activity (Proteus mirabilis)
359 µM: MIC (Enterococcus faecium [2]) | MIC (Enterococcus faecium [11])
> 128 µg/mL: MIC (Staphylococcus aureus [3]) | MIC (Enterococcus faecalis [4]) | MIC (Enterococcus faecium [5]) | MIC (Staphylococcus aureus [6]) | MIC (Enterococcus faecalis [7]) | MIC [8] | MIC (Enterococcus faecalis [9]) | MIC (Enterococcus faecium [10]) | MIC (Enterococcus faecalis [12]) | MIC (Staphylococcus aureus [13]) | MIC (Staphylococcus aureus [14]) | MIC [15] | MIC [16] | MIC [17]

C[C@]12C[C@H](c3ccoc3)OC(=O)[C@@]1(O)[C@@H](O)C[C@@]13COC(=O)C1=CC[C@@H](O)[C@@H]32
113.2 µg/mL: IC50 [18]
238.1 µg/mL: IC50 [1]

CC(C)c1cc2c(c(O)c1O)[C@@]13CCCC(C)(C)[C@@H]1[C@H](OC3=O)C2=O
93 µM: MIC (Enterococcus faecalis [4]) | MIC (Enterococcus faecium [10]) | MIC (Enterococcus faecium [11]) | MIC (Enterococcus faecalis [12])
> 128 µg/mL: MIC (Staphylococcus aureus [3]) | MIC (Staphylococcus aureus [6]) | MIC [8] | MIC (Staphylococcus aureus [13]) | MIC (Staphylococcus aureus [14]) | MIC [15] | MIC [16] | MIC [17]
inactive: Activity (Moraxella catarrhalis) | Activity (Klebsiella pneumoniae) | Activity (Candida albicans) | Activity (Nakaseomyces glabratus) | Activity (Escherichia coli) | Activity (Proteus mirabilis)
186 µM: MIC (Enterococcus faecium [2]) | MIC (Enterococcus faecium [5]) | MIC (Enterococcus faecalis [7]) | MIC (Enterococcus faecalis [9])

C[C@]12C[C@H](c3ccoc3)OC(=O)[C@]1(O)[C@H](O)C[C@@]13COC(=O)C1=CCC[C@@H]32
inactive: Activity (Moraxella catarrhalis) | Activity (Klebsiella pneumoniae) | Activity (Candida albicans) | Activity (Nakaseomyces glabratus) | Activity (Escherichia coli) | Activity (Proteus mirabilis)
85.5 µM: MIC (Enterococcus faecalis [4])
> 128 µg/mL: MIC (Staphylococcus aureus [3]) | MIC (Staphylococcus aureus [6]) | MIC [8] | MIC (Staphylococcus aureus [13]) | MIC (Staphylococcus aureus [14]) | MIC [15] | MIC [16] | MIC [17]
171 µM: MIC (Enterococcus faecium [2]) | MIC (Enterococcus faecalis [7]) | MIC (Enterococcus faecalis [9]) | MIC (Enterococcus faecium [11])
342 µM: MIC (Enterococcus faecium [5]) | MIC (Enterococcus faecium [10]) | MIC (Enterococcus faecalis [12])
